Measured values gathered from unrelated publications.
Target: 1-phosphatidylinositol 3-phosphate 5-kinase (PIKFYVE, Homo sapiens, UniProt Q9Y2I7)

CN(c1ccnc(CNc2nc(Nc3ccc4c(c3)CC(=O)N4)ncc2C(F)(F)F)n1)S(C)(=O)=O — remaining binding (cell-free assay, competition with immobilised ligand; 1 µM): 100%
O=C(NCC1CCOCC1)c1n[nH]cc1NC(=O)c1c(F)cccc1F — remaining binding (binding, competition with immobilised ligand; 1 µM): 100%
CNC(=O)[C@@H]1CC[C@@H](n2c(-c3ccc4cnccc4c3)nc3ccc(C(=O)NCc4cccc(C(N)=O)c4)cc32)C1 — remaining binding (binding, competition with immobilised ligand; 1 µM): 14%
CS(=O)(=O)N1CCCC(NC(=O)[C@H](CCC2CCCCC2)NC(=O)c2ccc(CNc3ncnc4c3nnn4-c3ccccc3)cc2)C1 (stereo partly shown) — remaining binding (cell-free assay, competition with immobilised ligand; 0.1 µM): 61%
Cc1cnc(Nc2ccc(C(=O)N3CCC(N4CCCC4)CC3)cc2)nc1-c1cc2ccccc2s1 — remaining binding (binding, competition with immobilised ligand; 1 µM): 79%
F[C@@H]1CCN(c2nccc(-c3cnn4ncccc34)n2)C1 — remaining binding (binding; 1 µM): 82%
CC(C)CC(=O)N1CCc2nc(-c3ccc(Br)cc3)nc(N(C)Cc3ccccc3)c2C1 — remaining binding (cell-free assay, competition with immobilised ligand; 0.1 µM): 91%
C[C@H]1CCN(c2nccc(-c3cnn4ncccc34)n2)C1 — remaining binding (binding; 1 µM): 100%
CN1CCN(c2cnc3c(C4CCN(C(=O)c5ccc(OC(F)(F)F)cc5N)CC4)ncnc3c2)CC1 — remaining binding (cell-free assay, competition with immobilised ligand; 1 µM): 98%
O=C(NCCCN1CCOCC1)c1ccc(Nc2nccc(-c3cc4ccccc4s3)n2)cc1 — remaining binding (binding, competition with immobilised ligand; 1 µM): 0.3%
COc1ncc2cc3ccccc3nc2c1C#N — remaining binding (cell-free assay, competition with immobilised ligand; 5 µM): 90%
CN(C)c1ncc(F)c(-c2cnn3ncccc23)n1 — remaining binding (binding; 1 µM): 100%
COc1cc(-c2cn(C3CCc4c(F)cccc4N(CC(F)(F)F)C3=O)nn2)ccc1-n1cnc(C)c1 (stereo not shown) — remaining binding (cell-free assay, competition with immobilised ligand; 1 µM): 100%
Cc1cnn2ncc(-c3ccnc(N(C)C)n3)c2c1 — remaining binding (binding; 1 µM): 87%
COc1cccc(CNC(=O)c2nc3scc(COCc4ccc(C(=O)O)cc4)c3c(=O)[nH]2)c1 — remaining binding (cell-free assay, competition with immobilised ligand; 1 µM): 100%
CC1CCCN1c1nccc(-c2cnn3ncccc23)n1 (stereo not shown) — remaining binding (binding; 1 µM): 100%
FC(F)(F)Oc1cccc(-c2cnc3ccc(-c4ccncc4)nn23)c1 — remaining binding (cell-free assay, competition with immobilised ligand; 5 µM): 2.4%
O=C(NCCCN1CCOCC1)c1ccc(Nc2ncc(Cl)c(-c3ccc(Cl)s3)n2)cc1 — remaining binding (binding, competition with immobilised ligand; 1 µM): 53%
CN(CCCC(F)(F)F)c1nccc(-c2cnn3ncccc23)n1 — remaining binding (binding; 1 µM): 45%
